From ChEMBL document CHEMBL3286344, “Bromopyrrole alkaloids isolated from the Patagonian bryozoan Aspidostoma giganteum” (J Nat Prod, 2014)

Test: Cytotoxicity against human 786-O cells assessed as growth inhibition by MTS assay
Format: functional, cell-based
Conditions: 786-0; call rule not given here
Outline: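 Cells seeded at 2 × 10³/well in complete medium; after 24 h, serial doses 0.05−100 μM or DMSO vehicle in medium with 2% FBS for 3 days, medium with fresh compound replaced every 2 days. Viability by MTS reduction to formazan, read as 492/620 nm absorbance ratio; IC50 derived. Cells checked mycoplasma-free by Hoechst method.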

Structure (SMILES) | IC50
O=c1c2c(Br)c(Br)cn2c(-c2cc(Br)c(O)c(Br)c2)cn1-n1cc(-c2cc(Br)c(O)c(Br)c2)n2c(Br)c(Br)cc2c1=O | Not Active
O=C(NC[C@@H](O)c1cc(Br)c(O)c(Br)c1)c1[nH]c(Br)c(Br)c1Br | Not Active
O=C(NC[C@@H](O)c1cc(Br)c(O)c(Br)c1)c1[nH]cc(Br)c1Br | Not Active
O=C1N[C@H](O)[C@H](c2c(Br)[nH]c3ccc(Br)cc23)n2c(Br)c(Br)c(Br)c21 | Not Active
O=C(NC[C@@H](O)c1cc(Br)c(O)c(Br)c1)c1cc(Br)c(Br)[nH]1 | Not Active
CCO[C@H](CNC(=O)c1[nH]c(Br)c(Br)c1Br)c1cc(Br)c(O)c(Br)c1 | Not Active

Same assay, conditions: Homo sapiens, 786-0; read-out: IC50

Structure (SMILES) | IC50 [µM]
CO[C@H]1NC(=O)c2c(Br)c(Br)c(Br)n2[C@H]1c1c(Br)[nH]c2ccc(Br)cc12 | 7.8
O=C(NCCc1c(Br)[nH]c2cc(Br)cc(O)c12)c1cc(Br)c(Br)[nH]1 | 15.1
O=c1[nH]cc(-c2c(Br)[nH]c3ccc(Br)cc23)n2c(Br)c(Br)c(Br)c12 | 27
COc1cccc2c1C(=O)c1c(O)c3c(c(O)c1C2=O)C[C@@](O)(C(=O)CO)C[C@@H]3O[C@H]1C[C@H](N)[C@H](O)[C@H](C)O1 [DOXORUBICIN] | 0.13
COc1ccc(C(=O)C(NC(=O)c2cc(Br)c(Br)[nH]2)OC)cc1Br (stereo unspecified) | 100
